Assay outcomes: PubChem, Broad Institute
RAD52 anneal inh – inhibitors of human RAD52 DNA annealing; P43351; recombinant RAD52 DNA annealing, FRET fluorescence; inhibition, % at 18.7 µM; 0.46% of 360,000 active;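 active means every replicate showing at least 50% inhibition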
PglD inh – PglD (C. jejuni) enzyme inhibition. inhibition, % at 12.5 µM. purified PglD enzyme, DTNB colorimetric CoA detection. 0.098% of 360,000 active. AID 602405; in the data active means inhibition above about 16%, passing the limit was not always enough
rRNA inh HTS – inhibits bacterial ribosomal RNA function over humanized ribosomes; E. coli WT GFP vs humanized-ribosome RFP mutants, fluorescence, 24 h; active compounds read low; DMSO median 0, no signal -100; GFP signal change (wild-type ribosome), % (no concentration beside the values); 1.6% of 350,000 active; AID 720706;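 active means significant combined selectivity score with lowered wild-type GFP, culture density cut under 30%, mutant RFP and density less affected; inactive means any of these conditions unmet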
Cneo AK release – Cryptococcus neoformans lysis via adenylate kinase release. C. neoformans lysis, adenylate kinase release luminescence, 4 h; normalised: neutral wells 0, clomiphene wells 100. lysis activity, % at 15 µM. 0.2% of 360,000 active;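 active means mean lysis activity across replicates of at least 80%, whatever share of replicates individually reach that level; inactive means mean lysis activity below 80%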
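read-out = cell lysis signal | test system = log-phase Cryptococcus neoformans yeast cells | input = cells at 5 × 10^6 per mL | medium = fresh YPD growth medium | signal = luminescent adenylate kinase detection reagent | timing = 4 h at 37 °C static, read 1 h later | dosing = single dose | controls = Clomiphene as positive lysis control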
RAD54 inh – inhibitors of human RAD54 branch migration. Q92698. RAD54 Holliday junction branch migration, FAM/BHQ fluorescence. inhibition, % at 10.4 µM. 0.14% of 360,000 active. AID 602329;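 active means mean normalized replicate activity at least 40 and at least half of replicates scoring 40 or more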;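 further: inhibitors cause a drop in the FAM fluorescence signal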
Target sequence (Q92698 whole entry, looked up): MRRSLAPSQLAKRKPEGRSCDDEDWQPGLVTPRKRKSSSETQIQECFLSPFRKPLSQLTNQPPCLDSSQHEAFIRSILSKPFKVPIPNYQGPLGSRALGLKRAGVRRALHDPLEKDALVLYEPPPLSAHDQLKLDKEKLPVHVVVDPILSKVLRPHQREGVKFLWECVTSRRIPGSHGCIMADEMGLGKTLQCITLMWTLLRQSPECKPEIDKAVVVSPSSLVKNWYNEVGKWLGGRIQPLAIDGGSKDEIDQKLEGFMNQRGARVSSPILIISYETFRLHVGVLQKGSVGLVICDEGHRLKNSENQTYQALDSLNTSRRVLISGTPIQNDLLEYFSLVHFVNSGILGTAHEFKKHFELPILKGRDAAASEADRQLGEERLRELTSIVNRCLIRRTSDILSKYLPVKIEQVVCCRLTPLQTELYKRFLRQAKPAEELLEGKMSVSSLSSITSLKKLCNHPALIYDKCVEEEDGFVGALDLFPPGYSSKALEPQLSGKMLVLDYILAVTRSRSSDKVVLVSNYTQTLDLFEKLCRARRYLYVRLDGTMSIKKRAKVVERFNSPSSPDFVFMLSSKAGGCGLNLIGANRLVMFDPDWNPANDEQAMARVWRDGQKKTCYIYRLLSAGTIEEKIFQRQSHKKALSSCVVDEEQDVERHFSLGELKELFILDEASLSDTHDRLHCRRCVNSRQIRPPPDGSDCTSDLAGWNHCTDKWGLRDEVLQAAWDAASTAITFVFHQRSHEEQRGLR
A number is an active result; i = inactive; nt = not tested or not shown. An excerpt weighted towards active compounds, which were near 1.9% of everything screened.

SMILES	RAD52 anneal inh	PglD inh	rRNA inh HTS	Cneo AK release	RAD54 inh
CC=Cc1ccc2n(c1=O)C[C@H]1[C@H](CO)[C@@H](C(=O)NCCCN3CCOCC3)N(C)[C@@H]21 (mixture of isomers)	i	i	i	i	i
CCCCN1C(=O)C(O)(CC(=O)c2ccco2)c2cc(Br)ccc21 (configuration not stated)	i	i	i	i	i
CCN(CC)CCOC(=O)C(Cc1ccco1)Cc1cccc2ccccc12 (configuration not stated)	i	i	-34.2	i	i
COc1ccc(C2=Nc3ccccc3NC(=O)C2N(C(=O)c2cnc(C)cn2)c2ccc(N3CCOCC3)cc2)cc1 (configuration not stated)	i	i	i	i	i
O=C(CCCc1nc2ccccc2s1)N1CCN(c2ccccc2F)CC1	i	nt	i	nt	nt
COc1ccc(C(=O)Nc2ccc(NC(C)=O)cc2)cc1S(=O)(=O)N1CCCC1	i	i	-33	i	i
O=C(O)c1cccc2c1C(=O)c1cc([N+](=O)[O-])cc([N+](=O)[O-])c1-2	i	i	i	i	i
CN(C)/N=C/c1ccc(N2CCOCC2)cc1	i	i	-17.0	i	i
CCOc1cc(C(=O)N=c2sccn2C)ccc1OC(F)F	i	i	-26.2	i	i
Cc1cc(CNC(=S)Nc2ccc(Br)cc2Cl)nn1C	i	nt	-47	nt	nt
C/C=C/c1ccc([C@@H]2[C@@H](CO)N(C(C)=O)[C@H]2CN(CC)C(=O)CC)cc1	nt	i	i	i	i
CCN1CCN(c2ccc(NC(=O)c3ccccc3F)cc2Cl)CC1	i	i	i	i	i
Cc1onc(-c2ccccc2)c1C(=O)NC(=S)NNC(=O)c1ccncc1	i	i	-36	i	i
COc1cccc(NC(=O)Nc2ccc3c(c2)C(=O)N(C)C[C@H](OC)[C@@H](C)CN(C)[C@H](C)CO3)c1	93.6	i	i	i	i
O=C(CCNC(=O)c1ccccc1Cl)Nc1nc2ccccc2[nH]1	i	i	i	i	i
CCNC(=O)C[C@H]1CC[C@H]2[C@@H](COC[C@H](O)CN2C(=O)c2cc(Cl)cc(Cl)c2)O1	nt	i	i	i	i
CCc1c(C)nc2ncnn2c1Nc1ccc(C)cc1	i	i	i	i	i
CCOC(=O)C1CCCCN1Cc1ccc(-c2ccccc2)cc1 (configuration not stated)	i	i	-29.4	i	i
COCC(=O)N1[C@H](CO)[C@H](c2ccccc2-c2cccc(OC)c2)[C@@H]1C#N	i	nt	i	nt	nt
CCc1cccc(NC(=S)Nc2cccc3ccccc23)c1	i	i	-25	i	i
O=C(NCCCN1CCOCC1)/C(=C/c1ccc(-c2cccc([N+](=O)[O-])c2)o1)NC(=O)c1ccccc1	i	i	nt	i	i
O=C(NC[C@H]1CC[C@H]2[C@H](CN2Cc2ccc(Oc3ccccc3)cc2)O1)C1CCOCC1	i	nt	nt	nt	nt
COc1ccc(CCNC(=O)c2ccc(Cl)c(S(=O)(=O)N3CCCC3)c2)cc1	i	i	-29	i	i
CCO[C@H]1OC(C(=O)NCc2ccccc2)=C[C@@H](c2ccccc2)[C@@H]1CCCO	i	i	-24.9	i	i
O=S(=O)(c1cccc(-c2csc(N/N=C/c3ccco3)n2)c1)N1CCOCC1	i	i	-23	i	i
SMILES	RAD52 anneal inh	PglD inh	rRNA inh HTS	Cneo AK release	RAD54 inh
C[C@@H]1CN([C@@H](C)CO)C(=O)Cc2cc(NS(C)(=O)=O)ccc2O[C@H]1CN(C)C(=O)Nc1ccc(C(F)(F)F)cc1	nt	nt	i	nt	nt
CCOC(=O)C1CCCN(C(=O)c2csc(-c3ccc4c(c3)CCO4)n2)C1 (configuration not stated)	i	i	-40.9	i	i
CCN1CCN(c2cc(C)c3cc(NC(=S)N(C)Cc4ccccc4)ccc3n2)CC1	i	i	i	i	i
CCCNC(=O)NC[C@H]1[C@@H](c2ccc(C3=CCCCC3)cc2)[C@H](CO)N1C(C)=O	i	i	i	i	i
CCOC(=O)C1=C(C)N(C)C(=S)NC1c1cccc(Cl)c1Cl (configuration not stated)	i	i	-24.5	i	i
C[C@H](CO)N1C[C@H](C)[C@@H](CN(C)C(=O)C2CCC2)Oc2cc(-c3ccncc3)ccc2S1(=O)=O	nt	nt	i	nt	nt
COc1cccc(C(=O)Nc2ccc3c(c2)C(=O)N(C)[C@@H]2CC[C@@H](CC(=O)NCc4ccccc4F)O[C@H]2CO3)c1	nt	nt	i	nt	nt
C[C@@H]1CN([C@@H](C)CO)C(=O)CCCn2cc(nn2)CO[C@@H]1CN(C)C(=O)CCCN(C)C	i	i	i	97	i
CCCCSc1nc(N)c(C#N)c(-c2cccs2)c1C#N	i	i	-31	i	i
COc1cccc(NC(=O)CSc2nc3c([nH]c4ccccc43)c(=O)n2C)c1	i	nt	i	nt	nt
CC(C)NC(=O)Nc1ccc2c(c1)C(=O)N([C@@H](C)CO)C[C@@H](C)[C@H](CN(C)Cc1ccncc1)OCCCC[C@@H](C)O2	i	i	i	111.4	i
CCOC(=O)N1CCN(C(=O)c2cc3c(-c4cccc(OC)c4)nn(C)c3s2)CC1	i	i	-29	i	i
COc1ccc(/C=N/NC(=O)c2ccccc2O)cc1Cn1nnc2ccccc21	i	i	-23	i	i
O=C(NCc1ccccc1)c1cc(C2CCCN(S(=O)(=O)c3cccc4cccnc34)C2)on1 (configuration not stated)	i	i	i	i	i
CN(C(=O)COC(=O)c1cnc(Cl)c(Cl)c1)C1CCS(=O)(=O)C1 (configuration not stated)	i	i	i	i	i
CC(=O)CSc1ccc(-c2nc3cc(C)c(C)cc3[nH]2)cn1	i	nt	i	nt	nt
CCCn1c(C(C)Nc2nc(-c3cccc(Br)c3)cs2)nc2ccccc21 (configuration not stated)	i	i	i	i	i
COc1ccc(S(=O)(=O)CC(=O)c2cc3cc(Br)ccc3oc2=O)cc1	i	i	-22	i	i
O=C(N/N=C/c1ccccc1C(F)(F)F)c1ccc2nc[nH]c2c1	i	i	-25	i	i
Cc1ncc(CN2CCCC(C(=O)Nc3ccc(-c4cccc(F)c4)cc3)C2)s1 (configuration not stated)	i	i	-31	i	i
Cc1ccccc1-c1ccc([C@H]2[C@H]3CN(S(=O)(=O)Cc4ccccc4)CCCCN3[C@H]2CO)cc1	i	i	i	i	i
CC(=NNC(=O)c1ccncc1)c1ccccc1O	i	i	-30	i	i
CO[C@H]1CN(C)C(=O)c2cc(NS(=O)(=O)c3ccc(Cl)cc3)ccc2OC[C@@H](C)NC[C@@H]1C	i	i	i	i	i
CC(C)c1nnc(NC(=O)CSc2nc3ccccc3[nH]2)s1	i	i	-28.2	i	i
C[C@@H]1CCCCO[C@@H](CN(C)Cc2ccc(C(F)(F)F)cc2)[C@@H](C)CN([C@@H](C)CO)C(=O)c2cc(NS(=O)(=O)c3cn(C)cn3)ccc2O1	i	i	i	91.3	i
O=S(=O)(c1cccs1)N1CCCCN2[C@H](CO)[C@H](c3ccc(C4=CCCCC4)cc3)[C@H]2C1	57	i	nt	i	i
CCc1ccc(-c2cc(C(=O)N/N=C/c3ccccn3)[nH]n2)cc1	i	nt	-25	nt	nt
CO[C@@H]1CN(C)C(=O)c2cc(NC(=O)Nc3cccc(F)c3)ccc2OC[C@H](C)N(C(=O)C2CC2)C[C@@H]1C	nt	i	i	i	i
COc1ccccc1C(=O)Nc1ccc2c(c1)C(=O)N(C)C[C@H](OC)[C@H](C)CN(C)[C@@H](C)CO2	i	i	i	i	i
